What was measured:
NCI-H460 = assay: Cytotoxicity against human NCI-H460 cells assessed as reduction in cell viability incubated for 48 hrs by SRB assay; type: functional; settings: NCI-H460, 48 h
How it was run: (§1)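 Cells from ATCC, plated at 7000–8000 cells/well in DMEM with 5% FBS and 1% gentamicin and left 24 h at 37 °C, 5% CO2. Compounds from a 10 mg mL–1 DMSO stock were serially diluted and added for 48 h. Cells were fixed with TCA (10% final), stained with SRB, and the dye solubilized in 10 mM Tris. A540 was normalized to A630, and GI50 was taken as 50% reduction in net protein increase.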

SK-OV-3 = assay: Cytotoxicity against human SKOV3 cells assessed as reduction in cell viability incubated for 48 hrs by SRB assay; type: functional; settings: SK-OV-3, 48 h; how it was run: as §1
Tubulin = assay: Inhibition of tubulin polymerization (unknown origin) incubated for 10 mins by spectrophotometry; type: protein-complex assay, Homo sapiens
DU-145 = assay: Cytotoxicity against human DU145 cells assessed as reduction in cell viability incubated for 48 hrs by SRB assay; type: functional; settings: DU-145, 48 h; how it was run: as §1
HUVEC = assay: Cytotoxicity against HUVEC assessed as reduction in cell viability incubated for 48 hrs by SRB assay; type: cell-based; settings: human
How it was run: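 HUVECs were grown in M200 with VEGF kit supplements in collagen I coated flasks, then plated at 9000 cells/well and given 48 h to attach. Compounds were added as 10-fold serial dilutions in M200 with LSGS kit, 1% gentamicin and 1% amphotericin B. Growth was read by SRB assay, and GI50 was taken as the concentration inhibiting growth by 50%.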

[1] = Selectivity index, ratio of GI50 for HUVEC to GI50 for human DU145 cells; type: toxicity; settings: HUVEC versus DU145 cells, read-out: RatioGI50
[2] = Selectivity index, ratio of GI50 for HUVEC to GI50 for human SKOV3 cells; type: toxicity; settings: HUVEC versus SKOV3 cells, read-out: RatioGI50
[3] = Selectivity index, ratio of GI50 for HUVEC to GI50 for human NCI-H460 cells; type: toxicity; settings: HUVEC versus NCI-H460 cells, read-out: RatioGI50
Tubulin (Homo sapiens) = Tubulin (Homo sapiens) (UniProt P68371+Q9H4B7+P0DPH7+P68366+Q13509+Q71U36+P04350+Q3ZCM7+P07437+P68363+Q9BQE3+Q6PEY2+Q13885+Q9BVA1+Q9BUF5); assay: Inhibition of [3H]colchicine binding to tubulin (unknown origin) at 5 uM incubated for 10 mins by scintillation counting method relative to control; type: protein-complex assay

Row | Compound | IC50 (Tubulin) | inhibition (Tubulin (Homo sapiens)) | GI50 (NCI-H460) | GI50 (SK-OV-3) | GI50 (DU-145) | Activity (HUVEC) | selectivity ratio [1] | selectivity ratio [2] | selectivity ratio [3]
1 | COc1cc(Cc2ccc3c([N+](=O)[O-])c(OC)ccc3c2O)cc(OC)c1OC |  |  | 22.9 µM | 21 µM | 18.6 µM |  |  |  | 
2 | COc1cc(/C=C2\CCCc3c(ccc(OC)c3[N+](=O)[O-])C2=O)cc(OC)c1OC | > 20 µM |  | 5.96 µM | 16.1 µM | 5.94 µM |  |  |  | 
3 | COc1ccc(/C=C\c2cc(OC)c(OC)c(OC)c2)cc1O [COMBRETASTATIN A4] |  |  | 0.005 µM | 0.00506 µM | 0.00602 µM |  |  |  | 
4 | COc1cc(Cc2ccc3c(N)c(OC)ccc3c2O)cc(OC)c1OC |  |  | 65.2 µM | 16.4 µM | 49.7 µM |  |  |  | 
5 | COc1ccc2c(c1N)CCC/C(=C\c1cc(OC)c(OC)c(OC)c1)C2=O | > 20 µM | 0.34% | 0.733 µM | 0.936 µM | 0.237 µM | Non-Toxic | 100 | 100 | 100
6 | COc1cccc2c1C(=O)c1c(O)c3c(c(O)c1C2=O)C[C@@](O)(C(=O)CO)C[C@@H]3O[C@H]1C[C@H](N)[C@H](O)[C@H](C)O1 [DOXORUBICIN] |  |  | 0.0547 µM | 0.0875 µM | 0.108 µM |  |  |  | 
7 | COc1cc(Cc2ccc3c(Br)c(OC)ccc3c2O)cc(OC)c1OC |  |  | 5.92 µM | 18.3 µM | 6.17 µM |  |  |  | 
8 | COc1cc(Cc2ccc3c(O)c(OC)ccc3c2O)cc(OC)c1OC |  |  | 24.4 µM | 21.9 µM | 23.4 µM |  |  |  | 
9 | COc1ccc2c(c1O)CCC(=C\c1cc(OC)c(OC)c(OC)c1)/C2=N\O | > 20 µM |  | 22.8 µM | 38.2 µM | 23.9 µM |  |  |  | 
10 | CC(=O)O[C@H]1C(=O)[C@@]2(C)[C@H]([C@H](OC(=O)c3ccccc3)[C@]3(O)C[C@H](OC(=O)[C@H](O)[C@@H](NC(=O)c4ccccc4)c4ccccc4)C(C)=C1C3(C)C)[C@]1(OC(C)=O)CO[C@@H]1C[C@@H]2O [PACLITAXEL] |  |  | 0.00165 µM | 0.00136 µM | 0.00152 µM |  |  |  | 

Continued, in another order:

Row | IC50 (Tubulin) | inhibition (Tubulin (Homo sapiens)) | Compound | GI50 (NCI-H460) | GI50 (SK-OV-3) | GI50 (DU-145) | Activity (HUVEC) | selectivity ratio [1] | selectivity ratio [2] | selectivity ratio [3]
11 | > 20 µM |  | COc1ccc2c(c1)CC[C@H]1[C@H](c3cc(OC)c(OC)c(OC)c3)[C@@H]21 | 38.8 µM | 54.5 µM | 41.1 µM |  |  |  | 
12 | 17 µM |  | COc1ccc2c(O)c(Cc3cc(OC)c(OC)c(OC)c3)ccc2c1 | 13.4 µM | 7.5 µM | 8.84 µM | Toxic |  |  | 
13 | > 20 µM |  | COc1ccc2c(c1Br)CC[C@H]1[C@H](c3cc(OC)c(OC)c(OC)c3)[C@@H]21 | 59.2 µM | 108 µM | 61.5 µM |  |  |  | 
14 | > 20 µM | 14% | COc1ccc2c(c1O)CCC/C(=C\c1cc(OC)c(OC)c(OC)c1)C2=O | 0.635 µM | 0.941 µM | 0.456 µM | Non-Toxic | 10 | 10 | 10
15 | > 20 µM |  | COc1ccc2c(c1N)CC/C(=C\c1cc(OC)c(OC)c(OC)c1)C2=O | 46.4 µM | > 135 µM | 32.4 µM | Toxic |  |  | 
16 | > 20 µM |  | COc1ccc2c(c1)CC/C(=C\c1cc(OC)c(OC)c(OC)c1)C2=O | 22.4 µM | 40.3 µM | 22.6 µM |  |  |  | 
17 | > 20 µM |  | COc1ccc2c(c1Br)CC/C(=C\c1cc(OC)c(OC)c(OC)c1)C2=O | 22.6 µM | 29.6 µM | 27.6 µM |  |  |  | 
18 | > 20 µM |  | COc1cc(/C=C2\CCc3c(ccc(OC)c3[N+](=O)[O-])C2=O)cc(OC)c1OC | 36.3 µM | 23.5 µM | 37.6 µM |  |  |  | 
19 | > 20 µM |  | COc1ccc2c(c1C#N)CC/C(=C\c1cc(OC)c(OC)c(OC)c1)C2=O | 44.4 µM | 33.3 µM | 57.2 µM |  |  |  | 
20 | > 20 µM |  | COc1ccc2c(c1Br)CCC(=C\c1cc(OC)c(OC)c(OC)c1)/C2=N\O | 47 µM | 80.1 µM | 50.1 µM |  |  |  | 
21 | > 20 µM |  | COc1ccc2c(c1)CCC/C(=C\c1cc(OC)c(OC)c(OC)c1)C2=O | 6.57 µM | 12 µM | 9.71 µM |  |  |  | 
22 | > 20 µM |  | COc1ccc2c(c1Br)CCC/C(=C\c1cc(OC)c(OC)c(OC)c1)C2=O | 4.44 µM | 8.5 µM | 9.91 µM |  |  |  | 
23 | > 20 µM |  | COc1ccc2c(c1O)CC/C(=C\c1cc(OC)c(OC)c(OC)c1)C2=O | 6.44 µM | 6.29 µM | 5.49 µM | Toxic |  |  | 
